Bioassay records deposited in PubChem by Broad Institute.
Cneo AK release = Cryptococcus neoformans cell lysis inducers, primary screen, AK release luminescence, single concentration | lysis activity, % at 15 µM | AID 651654, 2012 | C. neoformans lysis, adenylate kinase release luminescence, 4 h; normalised: neutral wells 0, clomiphene wells 100 | hit rate 0.2% among 360,000;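 active = mean lysis activity across replicates of at least 80%, whatever share of replicates individually reach that level; inactive = mean lysis activity below 80%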
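Assay system: C. neoformans cells. Amount: yeast cell density of 5 × 10^6 cells/mL. Technique: AK luminescence. Buffer or medium: YPD. Times: static 4 h at 37 °C with compound, 1 h detection. Dosing: single-point compound dose. Read-out: lysis from increased AK signal.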
esBAF inh = Bmi1 luciferase reporter increase in mESCs, primary screen, esBAF inhibitor project, mouse ES cells, Bmi1 luciferase knock-in, single point; 24 h; 100% = twice the neutral-well signal; hit rate 2% among 350,000; reporter increase, % at 12.5 µM; in the data active = activation above about 40%; inconclusive = no clear call, values can overlap the other calls;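 also: 0% = median of the plate's neutral control wells and 100% = double that signal; a rise in the Bmi1 reporter signal indicates esBAF inhibition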
Wnt bcat act = Wnt/beta-catenin pathway activators, primary screen, cell-based, plate reader, single point | Wnt/beta-catenin reporter cell assay, activator | activation, % at 9.35 µM | hit rate 1.2% among 300,000 | AID 743398, 2014; in the data active = activation above about 30%, passing the limit was not always enough; inconclusive = no clear call, values can overlap the other calls;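 also: 0% = neutral control wells and 100% = positive control wells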
ERAP1 HTS inh = human ERAP1 aminopeptidase inhibitors, primary screen, biochemical, single point, plate reader | Endoplasmic reticulum aminopeptidase 1 (Homo sapiens), Q9NZ08 | hit rate 0.15% among 340,000 | inhibition, % at 10.7 µM | recombinant ERAP1, Leu-AMC fluorescence, 60 min;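 active = mean replicate inhibition of at least 30%, or all replicates individually reaching that 30% level; inactive = mean below 30% and not every replicate reaching it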;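 also: 0% = neutral control wells and 100% = L-leucinethiol positive control wells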
Target sequence (Q9NZ08 whole entry, looked up): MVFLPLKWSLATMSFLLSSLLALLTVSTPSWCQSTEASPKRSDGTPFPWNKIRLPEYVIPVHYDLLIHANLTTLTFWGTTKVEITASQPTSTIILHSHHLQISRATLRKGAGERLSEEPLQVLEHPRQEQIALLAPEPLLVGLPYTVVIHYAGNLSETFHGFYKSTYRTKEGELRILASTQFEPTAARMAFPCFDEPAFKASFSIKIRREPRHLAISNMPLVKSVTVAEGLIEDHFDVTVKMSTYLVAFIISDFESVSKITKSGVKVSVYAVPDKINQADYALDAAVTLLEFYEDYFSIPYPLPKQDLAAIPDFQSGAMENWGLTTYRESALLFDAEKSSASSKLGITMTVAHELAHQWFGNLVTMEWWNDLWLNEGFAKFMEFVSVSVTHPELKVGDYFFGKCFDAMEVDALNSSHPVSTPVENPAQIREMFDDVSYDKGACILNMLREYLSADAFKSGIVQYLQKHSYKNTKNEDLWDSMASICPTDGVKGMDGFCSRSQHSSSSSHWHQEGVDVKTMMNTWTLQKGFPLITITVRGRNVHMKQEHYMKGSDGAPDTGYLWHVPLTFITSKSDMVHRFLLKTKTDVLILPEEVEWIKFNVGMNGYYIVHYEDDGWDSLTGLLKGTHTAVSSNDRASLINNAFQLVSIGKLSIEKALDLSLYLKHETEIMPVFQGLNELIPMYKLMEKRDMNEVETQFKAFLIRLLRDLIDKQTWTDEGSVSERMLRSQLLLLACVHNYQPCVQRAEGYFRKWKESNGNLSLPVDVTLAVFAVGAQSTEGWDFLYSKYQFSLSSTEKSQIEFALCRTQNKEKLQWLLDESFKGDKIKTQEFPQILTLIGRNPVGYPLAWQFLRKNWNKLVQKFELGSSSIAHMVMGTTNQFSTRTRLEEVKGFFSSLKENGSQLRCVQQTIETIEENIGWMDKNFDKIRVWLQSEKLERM
MITF act = activators of MITF-driven TRPM1 promoter reporter, primary screen, cell-based, SK-MEL-5, luciferase, single point; SK-MEL-5 TRPM1-promoter luciferase, 24 h; % of positive control, neutral wells = 0; activation, % at 12.5 µM; hit rate 0.75% among 300,000;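 active = mean activation of at least 80% with every replicate also reaching 80%; inconclusive = mean reaches 80% but some replicate falls short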;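 also: 0% = neutral control wells and 100% = parthenolide positive control wells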
Env fusion inh = inhibitors of HIV-1 Env-driven cell-cell fusion, primary screen, HeLa-JRFL effector, CEM21 target cells, luciferase; AID 651610, 2012; hit rate 1.1% among 360,000; inhibition, % at 12.3 µM;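 active = mean replicate inhibition score of at least 50 and every replicate individually at or above 50; inconclusive = only one of the two criteria met; inactive = mean below 50 and not all replicates reaching 50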;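 also: 0% = plate neutral controls and 100% = maraviroc near 300 nM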
Active calls of the source: *; ? = inconclusive; / = no result shown; [ ] = another dose, or the depositor's remark. This is a sample that favours compounds with a hit; in the whole collection about 3.5% have one here.

SMILES	Cneo AK release	esBAF inh	Wnt bcat act	ERAP1 HTS inh	MITF act	Env fusion inh
Cc1ccc2c(c1)c1c(n2C)-c2[nH]ncc2CC1	0	22	41*	/	/	-29
Cc1ccc(S(=O)(=O)N2C[C@@H](O)COC[C@@H]3O[C@H](CC(=O)NCc4ccc5c(c4)OCO5)CC[C@H]32)cc1	109*	2	/	-1	/	3[16.7 µM]
Cc1ccccc1-c1ccc(C2[C@H]3CNC[C@@H]2N3S(=O)(=O)Cc2ccccc2)cc1 (stereo partly specified)	/	/	/	0	/	/
Cn1c(=O)n(C)c2cc([N+](=O)[O-])c(N3CCN(C(=O)c4ccccc4Cl)CC3)cc21	0	7	/	/	-17	90*
O=C(O)c1ccc(-n2c(/C=C/c3cccc([N+](=O)[O-])c3)nc3ccccc3c2=O)cc1	0	-7	-1	11	-2	1
c1ccc2c(c1)COc1c3ncccc3nn1-2	-3	50*	7	-1	/	-34
O=S(=O)(Nc1nc2ccccc2nc1NCc1ccco1)c1ccc(Cl)cc1	-1	-1	/	/	-7	/
Cc1ccccc1CN(c1ccc(C(=O)Nc2ccccc2C(=O)NCc2ccco2)cc1)S(C)(=O)=O	3	6	/	/	-1	61*
NC(=O)C1CCN(C(=O)CSc2nc3ccccc3[nH]2)CC1	0	-11	-4	1	-6	/
COc1ccc(NC(=O)CN(C)C(=O)CNC(=O)c2sc3ccccc3c2Cl)cc1	1	51*	2	-1	93*	-52
Cc1cc(NS(=O)(=O)c2ccc(NC(=O)c3oc4ccccc4c3C)cc2)no1	3	-6	/	/	-11	57*
Cc1ccc(C)c(OCC(O)CN2CCC(Cc3ccccc3)CC2)c1 (stereo unspecified)	-5	-2	-4	2	0	55*
Cc1cnc(NC(=O)COc2ccc3c(c2)CCC3)s1	-1	18	43*	1	40	-319
COc1ccccc1C1=NOC(CN2C(=O)c3ccccc3S2(=O)=O)C1 (stereo unspecified)	/	/	37*	/	104*	-59
CC1CC(=O)NN=C1c1ccc(NCCO)c([N+](=O)[O-])c1 (stereo unspecified)	3	5	/	/	-13	62*
c1ccc(-c2nc3nc4ccccc4nc3n2Cc2ccco2)cc1	1	/	44*	/	34	-151
COc1ccc2cc3cc(C(=O)NCCc4ccc(OC)c(OC)c4)oc3nc2c1	2	-3	-1	/	-63	68*
Cc1cc(C(=O)Nc2sccc2C(N)=O)c(C)o1	/	/	7	3	8	-1
Cc1ccc(NC(=O)c2ccc3c(c2)OCCO3)cc1	-10	-51	/	/	8	/
CC(=O)Nc1nc(C)c(-c2csc(Nc3cccc([N+](=O)[O-])c3)n2)s1	4	3	/	/	-46	/
COCCNC(=O)CSc1nc2cc(OC)c(OC)cc2c(=O)n1Cc1ccc(OC)cc1	3	6	-2	/	-2	-31
CC(C)CC#Cc1cnc2c(c1)C(=O)N([C@H](C)CO)C[C@H](C)[C@H](CN(C)S(=O)(=O)c1cn(C)cn1)O2	6	1	/	0	/	18[16.7 µM]
C[C@@H]1CN([C@@H](C)CO)C(=O)Cc2cc(NC(=O)c3ccncc3)ccc2O[C@@H]1CN(C)CC1CC1	-3	-2	/	1	/	12[16.7 µM]
Cc1nc(NC(=O)c2csc3ccccc23)sc1C	0	-3	42*	/	30	-484
O=[N+]([O-])c1cccc(C=NN2CCCCCC2)c1	/	79*	-2	0	52	-58
SMILES	Cneo AK release	esBAF inh	Wnt bcat act	ERAP1 HTS inh	MITF act	Env fusion inh
O=C(Nc1ccc2c(c1)[C@@H]1C[C@@H](CC(=O)N3CCCCC3)O[C@@H](CO)[C@@H]1O2)C1CCC1	-1	6	/	1	/	-8[16.7 µM]
CCN1[C@H](C(=O)N2CCCCC2)[C@@H](CO)[C@@H]2Cn3c(ccc(-c4cccc(F)c4)c3=O)[C@@H]21	-1	-2	/	1	/	20[16.7 µM]
CC(=O)OC1C2CCC1C([N+]1(C)CCCCC1)CC2 (stereo unspecified)	/	/	-1	35*	5	6
COC(=O)c1nn(-c2ccc(C)cc2)c2nnc(Cc3ccccc3)c(=O)n12	/	/	37*	/	-1	-18
Cc1ccc(-c2cn3cccc(C)c3n2)cc1	/	/	1	8	-6	-45
COc1ccc(NC(=O)c2cc3ccccn3n2)cc1	-4	-23	31*	0	/	-45
OCCCCNCc1ccc(OCc2ccc(Cl)cc2Cl)cc1	10	1	/	-2	6	15
Cc1ccc(S(=O)(=O)N(C)C[C@@H]2Oc3ccc(NC(=O)C4CCCCC4)cc3CC(=O)N([C@H](C)CO)C[C@@H]2C)cc1	2	-2	/	1	/	95*[16.7 µM]
Cc1ccn2c(=O)nc(SCC(=O)c3ccc(Cl)cc3)nc2c1	-1	/	7	-2	14	0
CC(C)Oc1ccc(C(CCNCc2ccc(O)cc2)c2ccccc2)cc1 (stereo unspecified)	1	-18	0	-2	-86	17
C[C@@H]1CN(C(=O)c2cc(COc3cccc(C(F)(F)F)c3)on2)C[C@H](C)O1	1	57*	23	2	103*	-54
O=C(NC12CC3CC(CC(C3)C1)C2)c1ccccc1	-18	-8	-12	-6	-4	9
O=[N+]([O-])c1ccc(C(=S)N2CCCC2)cc1	2	4	37*	-1	-6	7
CN1CCN(/N=C/c2ccc(N(c3ccccc3)c3ccccc3)cc2)CC1	-4	-1	0	-1	13	27
CC1(C)CC(=O)c2sc(NC(=O)C3COc4ccccc4O3)nc2C1 (stereo unspecified)	3	45*	6	4	32	/
Cc1nn(-c2ccccc2)c(N)c1N=Nc1cccnc1	/	/	11	0	97*	-25
O=c1[nH]c2ccccc2nc1/C=C/c1ccc(Cl)cc1	-5	45*	15	1	66	-84
COC(=O)Cc1nnn2c1[C@@H](C)[C@@H](c1ccccc1Br)O[C@@H](C)C2	/	/	-1	-1	/	59*
CCn1c(CCNC(=O)c2cccs2)nnc1SCC(=O)Nc1nc(-c2ccccc2)cs1	1	44*	/	/	/	-1
